Results on 1 compound are retold here after ChEMBL document CHEMBL1671864, “First assessment in humans of the safety, tolerability, pharmacokinetics, and ex vivo pharmacodynamic antimalarial activity of the new artemisinin derivative artemisone” (Antimicrob Agents Chemother, 2008).

SMILES strings stand for the structures. In brackets after ≈: the same amount, converted by molar mass.

In general, Tmax refers to the time from dosing to the highest level. By CL/F is commonly meant clearance divided by bioavailability, as obtained after extravascular dosing. By AUC is commonly meant concentration integrated over time. A higher AUC goes with high exposure. As usually defined, the MRT is a mean duration of stay, worked out from the concentration-time curve. The IC50 is the concentration at which inhibition is half-maximal. Broadly, the Cmax is the peak of the concentration-time curve. The term half-life denotes the time needed for the level to fall by half in the phase considered. Higher therefore signals slow decline.

The nature of series [1]: Tmax in healthy human plasma at 20 mg, po administered as single ascending doses as solution during 10 hrs overnight fasting state. Format: ADME, organism-based. Put shortly:
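Healthy Caucasian male volunteers, randomized within each dose group against placebo, given a single oral solution with 240 ml water after a 10-h overnight fast. Plasma sampled predose and at 0.25–14 h, quantified by LC/MS-MS (MRM, deuterated internal standard). Tmax read directly from individual noncompartmental concentration–time data.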

A short description of series [2]: Apparent oral clearance in healthy human at 20 mg, po administered as single ascending doses as solution during 10 hrs overnight fasting state. The format is ADME, organism-based. To be noted: in vivo. Put shortly: (§1)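 Single ascending oral doses in healthy Caucasian men, given fasted (10-h overnight) with 240 ml water: 10, 20, 30 or 40 mg as oral solution, or 80 mg as IR tablets. Parent plasma levels by LC/MS-MS over 0.25–14 h. Noncompartmental analysis: kel by terminal-phase least-squares regression, AUC extrapolated to infinity, CL/F = dose/AUC, V/F = CL/F÷kel.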

A short description of series [3]: Apparent volume of distribution with respect to the bioavailability in healthy human at 20 mg, po administered as single ascending doses as solution during 10 hrs overnight fasting state. To be noted: in vivo, read-out: Vc/F. Format: ADME, organism-based. The method, boiled down: as §1
A short description of series [4]: AUC in healthy human plasma at 30 mg, po administered as single ascending doses as solution during 10 hrs overnight fasting state. The format is ADME, organism-based. Also noted: time < 10 hr, dose 30 mg, route oral. Put shortly:
as §1

Series [5] can be described thus: Mean residence time in healthy human at 30 mg, po administered as single ascending doses as solution during 10 hrs overnight fasting state. The format is ADME, organism-based. The settings on record: in vivo. Put shortly: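 Healthy Caucasian male volunteers, single oral dose with 240 ml water after a 10-h overnight fast. Heparinised venous blood was drawn predose and at 0.25–14 h. Plasma was stored frozen. Parent drug and metabolites M1–M3 were measured by LC/MS-MS (MRM, deuterated internal standard). Noncompartmental analysis gave Cmax observed, t1/2 = 0.693/kel (terminal regression) and MRT = AUMC/AUC. Values are geometric means.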

A short description of series [6]: Mean residence time in healthy human at 80 mg, po administered as single immediate release tablets during 10 hrs overnight fasting state. The settings on record: in vivo. The format is ADME, organism-based. The method, boiled down: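 Healthy Caucasian male volunteers (n=6 active, 2 placebo, randomized), single 80 mg dose as four 20-mg tablets with 240 ml water after 10-h fast. Venous lithium-heparin plasma sampled predose and 0.25–14 h; analysed by LC/MS-MS (MRM, deuterated internal standard). Noncompartmental analysis; Tmax observed directly; MRT = AUMC/AUC with extrapolation to infinity via kel.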

In another series the test system is Plasmodium falciparum. The experiment in a line: Antimalarial activity against Plasmodium falciparum TM90-C2A in human plasma assessed as inhibition of hypoxanthine uptake by intraerythrocytic malaria parasites by hypoxanthine incorporation assay. Format: functional, organism-based. The method, boiled down:
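K1 or TM90-C2A parasites were sorbitol-synchronized and cultured in RPMI 1640. Drug was diluted in drug-free human serum (0.04–40 ng/ml) or subject plasma was diluted twofold (8–8,192). Parasites were added at 2% hematocrit, 1% parasitemia (>95% rings), and [3H]hypoxanthine uptake was measured over 48 h. IC50 or ID50 came from concentration or dilution-response curves. Equivalent concentration = ID50 × IC50.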

Series [7] in a line: Cmax in healthy human plasma at 40 mg, po administered as two 20 mg immediate release tablets daily for 3 days during 10 hrs overnight fasting state measured after 1 day. Format: ADME, organism-based. Also noted: dose 40 mg, route oral. The method, boiled down:
(§2)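 Healthy Caucasian males took tablets once daily for 3 days with 240 ml water after a 10-h fast. Heparinised blood was drawn predose and at 0.25–14 h after the first and last doses. Plasma parent drug and metabolites M1–M3 were measured by LC/MS-MS (MRM, deuterated internal standard). Noncompartmental analysis gave Cmax observed, t1/2 = 0.693/kel and MRT = AUMC/AUC. Values are geometric means.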

A short description of series [8]: Cmax in healthy human plasma at 40 mg, po administered as two 20 mg immediate release tablets daily for 3 days during 10 hrs overnight fasting state measured after 3 day. The format is ADME, organism-based. Also noted: dose 40 mg, route oral. The method, boiled down:
as §2

Series [9] in a line: Half life in healthy human plasma at 80 mg, po administered as four 20 mg immediate release tablets daily for 3 days during 10 hrs overnight fasting state measured after 1 day. The format is ADME, organism-based. The method, boiled down: as §2
The nature of series [10]: Mean residence time in healthy human at 80 mg, po administered as four 20 mg immediate release tablets daily for 3 days during 10 hrs overnight fasting state measured after 3 day. Format: ADME, organism-based. The settings on record: in vivo. Put shortly:
as §2

`C[C@H]1[C@H](N2CCS(=O)(=O)CC2)O[C@@H]2O[C@@]3(C)CC[C@H]4[C@H](C)CC[C@@H]1[C@@]24OO3` [ARTEMIFONE]: in series [1], the Tmax amounted to 0.5 h. In addition, the CL/F in [2] is 5080 mL/min. The Vd/F in series [3] worked out at 19.1 L/kg. The same compound gave an AUC at 10 h in series [4] of 71.8 ng·h/mL. The MRT in [5] was 2.29 h; in series [6], 2.64 h; in series [10] it was 3.53 h. In the series on Plasmodium falciparum, the IC50 came to 0.64 ng/mL (≈ 1.59 nM). Besides, the maximum concentration (Cmax) in [7] came out at 96.4 ng/mL; in series [8], 95 ng/mL. In [9], this compound showed a half-life of 2.97 h.
